Assay results reported in ChEMBL document CHEMBL4400523, “Synthesis of novel pyrido[1,2-c]pyrimidine derivatives with rigidized tryptamine moiety as potential SSRI and 5-HT1A receptor ligands” (Eur J Med Chem, 2019).

Key:
[1] = target: T1, 5-hydroxytryptamine receptor 1A (Homo sapiens, UniProt P08908); experiment: Displacement of [3H]-8-OH-DPAT from recombinant human 5HT1A receptor expressed in CHO cell membranes measured after 60 mins by microbeta scintillation counting analysis
T1 sequence (P08908 whole entry): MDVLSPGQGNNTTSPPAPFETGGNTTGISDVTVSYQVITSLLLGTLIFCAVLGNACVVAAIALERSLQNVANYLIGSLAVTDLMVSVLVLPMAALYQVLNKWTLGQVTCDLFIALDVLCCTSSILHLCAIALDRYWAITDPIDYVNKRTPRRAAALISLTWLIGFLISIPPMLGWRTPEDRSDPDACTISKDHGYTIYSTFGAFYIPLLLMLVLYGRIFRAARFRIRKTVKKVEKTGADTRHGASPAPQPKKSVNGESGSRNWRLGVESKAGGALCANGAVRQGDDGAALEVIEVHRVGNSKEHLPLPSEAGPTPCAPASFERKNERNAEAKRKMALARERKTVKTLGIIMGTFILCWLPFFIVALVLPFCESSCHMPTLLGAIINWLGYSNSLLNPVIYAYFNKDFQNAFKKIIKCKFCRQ

[2] = target: Sodium-dependent serotonin transporter (Rattus norvegicus, UniProt P31652); experiment: Displacement of [3H]-citalopram from SERT in rat cortex tissue measured after 60 mins by microbeta scintillation counting analysis
How it was run: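 Rat cortex tissue suspension with 1.0 nM [3H]-citalopram in 50 mM Tris pH 7.7, 150 mM NaCl, 5 mM KCl. Incubated 60 min at 24 °C, in duplicate. GF/B filtration, scintillation counting. One-site fit, Ki via Cheng–Prusoff with in-house Kd.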

[3] = target: 5-hydroxytryptamine receptor 2A (Homo sapiens, UniProt P28223); experiment: Displacement of [3H]-ketanserin from recombinant human 5HT2A receptor expressed in HEK293 cells measured after 1.5 hrs by microbeta scintillation counting analysis; assay type: cell-based
[4] = target: 5-hydroxytryptamine receptor 6 (Homo sapiens, UniProt P50406); experiment: Displacement of [3H]-LSD from recombinant human 5HT6 receptor expressed in HEK293 cells measured after 1 hr by microbeta scintillation counting analysis; assay type: cell-based
[5] = target: 5-hydroxytryptamine receptor 7 (Homo sapiens, UniProt P34969); experiment: Displacement of [3H]-5-CT from recombinant human 5HT7 receptor expressed in HEK293 cells measured after 1 hr by microbeta scintillation counting analysis; assay type: cell-based
[6] = target: D(2) dopamine receptor (Homo sapiens, UniProt P14416); experiment: Displacement of [3H]-raclopride from recombinant human D2 receptor expressed in HEK293 cells measured after 1 hr by microbeta scintillation counting analysis; assay type: cell-based
[7] = test system: Mus musculus; experiment: Induction of hypothermia in CD-1 mouse assessed as change in body temperature at 5 mg/kg, ip measured after 30 mins by thermometric method; assay type: functional, organism-based
How it was run: (§1)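 Male CD-1 mice (23–40 g), 6–8 per dose, given compound ip in 10% aqueous DMSO (10 mL/kg). Rectal temperature was read by thermometer 30, 60, 90 and 120 min after dosing. Results are expressed as change from basal temperature at experiment start. Analysis by Dunnett's test.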

[8] = test system: Mus musculus; experiment: Induction of hypothermia in CD-1 mouse assessed as change in body temperature at 20 mg/kg, ip measured after 30 mins by thermometric method; assay type: functional, organism-based; how it was run: as §1
[9] = test system: Mus musculus; experiment: Induction of hypothermia in CD-1 mouse assessed as change in body temperature at 15 mg/kg, ip measured after 30 mins by thermometric method (Rvb <= 0.4 deg C); assay type: functional, organism-based; how it was run: as §1
[10] = test system: Mus musculus; experiment: Induction of hypothermia in CD-1 mouse assessed as change in body temperature at 17.5 mg/kg, ip measured after 30 mins by thermometric method (Rvb <= 0.4 deg C); assay type: functional, organism-based; how it was run: as §1
[11] = test system: Mus musculus; experiment: Induction of hypothermia in CD-1 mouse assessed as change in body temperature at 5 mg/kg, ip measured after 60 mins by thermometric method; assay type: functional, organism-based; how it was run: as §1
[12] = test system: Mus musculus; experiment: Induction of hypothermia in CD-1 mouse assessed as change in body temperature at 20 mg/kg, ip measured after 60 mins by thermometric method; assay type: functional, organism-based; how it was run: as §1
[13] = test system: Mus musculus; experiment: Induction of hypothermia in CD-1 mouse assessed as change in body temperature at 15 mg/kg, ip measured after 60 mins by thermometric method (reference value: 0.1 deg C); assay type: functional, organism-based; how it was run: as §1
[14] = test system: Mus musculus; experiment: Induction of hypothermia in CD-1 mouse assessed as change in body temperature at 17.5 mg/kg, ip measured after 60 mins by thermometric method (reference value: 0.1 deg C); assay type: functional, organism-based; how it was run: as §1
[15] = test system: Mus musculus; experiment: Induction of hypothermia in CD-1 mouse assessed as change in body temperature at 5 mg/kg, ip measured after 90 mins by thermometric method; assay type: functional, organism-based; how it was run: as §1
[16] = test system: Mus musculus; experiment: Induction of hypothermia in CD-1 mouse assessed as change in body temperature at 20 mg/kg, ip measured after 90 mins by thermometric method; assay type: functional, organism-based; how it was run: as §1
[17] = test system: Mus musculus; experiment: Induction of hypothermia in CD-1 mouse assessed as change in body temperature at 15 mg/kg, ip measured after 90 mins by thermometric method (reference value: -0.1 to 0.1 deg C); assay type: functional, organism-based; how it was run: as §1
[18] = test system: Mus musculus; experiment: Induction of hypothermia in CD-1 mouse assessed as change in body temperature at 17.5 mg/kg, ip measured after 90 mins by thermometric method (reference value: -0.1 to 0.1 deg C); assay type: functional, organism-based; how it was run: as §1
[19] = test system: Mus musculus; experiment: Induction of hypothermia in CD-1 mouse assessed as change in body temperature at 5 mg/kg, ip measured after 120 mins by thermometric method; assay type: functional, organism-based; how it was run: as §1
[20] = test system: Mus musculus; experiment: Induction of hypothermia in CD-1 mouse assessed as change in body temperature at 20 mg/kg, ip measured after 120 mins by thermometric method; assay type: functional, organism-based; how it was run: as §1
[21] = test system: Mus musculus; experiment: Induction of hypothermia in CD-1 mouse assessed as change in body temperature at 15 mg/kg, ip measured after 120 mins by thermometric method (reference value: -0.1 to 0.1 deg C); assay type: functional, organism-based; how it was run: as §1
[22] = test system: Mus musculus; experiment: Induction of hypothermia in CD-1 mouse assessed as change in body temperature at 17.5 mg/kg, ip measured after 120 mins by thermometric method (reference value: -0.1 to 0.1 deg C); assay type: functional, organism-based; how it was run: as §1
[23] = Half life in human liver microsomes at 1 uM by LC-MS analysis; assay type: ADME, Microsome
How it was run: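 Compound at 1 μM incubated at 37 °C with 1 mg/mL pooled human liver microsomes and 100 μM NADPH in 0.1 M potassium phosphate pH 7.4, after 5-min preincubation. Samples taken at 0, 5, 10, 15, 30 min and quenched in ice-cold acetonitrile with buspirone internal standard. No-NADPH controls were run. Parent measured by LC-ESI(+)-MS of [M+H+]; half-life reported.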

Chain of Sodium-dependent serotonin transporter (P31652 whole entry): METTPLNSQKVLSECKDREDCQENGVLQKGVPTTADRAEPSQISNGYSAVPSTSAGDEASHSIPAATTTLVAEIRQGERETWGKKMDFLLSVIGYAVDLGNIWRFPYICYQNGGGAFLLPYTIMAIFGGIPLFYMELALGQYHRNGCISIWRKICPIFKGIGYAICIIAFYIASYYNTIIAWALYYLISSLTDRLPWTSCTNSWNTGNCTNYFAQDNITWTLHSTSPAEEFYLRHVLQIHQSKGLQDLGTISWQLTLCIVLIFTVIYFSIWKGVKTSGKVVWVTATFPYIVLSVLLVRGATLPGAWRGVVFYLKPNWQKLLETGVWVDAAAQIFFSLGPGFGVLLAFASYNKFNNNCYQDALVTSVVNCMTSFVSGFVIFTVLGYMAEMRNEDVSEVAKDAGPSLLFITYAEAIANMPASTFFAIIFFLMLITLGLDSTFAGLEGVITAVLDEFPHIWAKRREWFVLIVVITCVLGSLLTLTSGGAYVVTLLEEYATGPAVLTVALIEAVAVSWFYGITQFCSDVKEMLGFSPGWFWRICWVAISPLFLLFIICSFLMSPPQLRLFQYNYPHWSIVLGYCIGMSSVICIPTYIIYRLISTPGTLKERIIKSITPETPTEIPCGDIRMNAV
Chain of 5-hydroxytryptamine receptor 6 (P50406 whole entry): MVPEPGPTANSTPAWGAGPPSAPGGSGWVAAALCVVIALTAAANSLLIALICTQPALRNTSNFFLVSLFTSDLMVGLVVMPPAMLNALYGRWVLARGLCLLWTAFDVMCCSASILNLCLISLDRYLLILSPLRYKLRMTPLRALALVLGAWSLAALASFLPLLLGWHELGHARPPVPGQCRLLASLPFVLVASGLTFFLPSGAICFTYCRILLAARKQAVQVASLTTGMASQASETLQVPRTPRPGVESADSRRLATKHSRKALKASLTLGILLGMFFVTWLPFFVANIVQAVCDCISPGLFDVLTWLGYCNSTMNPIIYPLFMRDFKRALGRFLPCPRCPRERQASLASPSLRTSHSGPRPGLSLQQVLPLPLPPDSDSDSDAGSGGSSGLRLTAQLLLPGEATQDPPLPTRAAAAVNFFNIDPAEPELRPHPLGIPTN
Chain of D(2) dopamine receptor (P14416 whole entry): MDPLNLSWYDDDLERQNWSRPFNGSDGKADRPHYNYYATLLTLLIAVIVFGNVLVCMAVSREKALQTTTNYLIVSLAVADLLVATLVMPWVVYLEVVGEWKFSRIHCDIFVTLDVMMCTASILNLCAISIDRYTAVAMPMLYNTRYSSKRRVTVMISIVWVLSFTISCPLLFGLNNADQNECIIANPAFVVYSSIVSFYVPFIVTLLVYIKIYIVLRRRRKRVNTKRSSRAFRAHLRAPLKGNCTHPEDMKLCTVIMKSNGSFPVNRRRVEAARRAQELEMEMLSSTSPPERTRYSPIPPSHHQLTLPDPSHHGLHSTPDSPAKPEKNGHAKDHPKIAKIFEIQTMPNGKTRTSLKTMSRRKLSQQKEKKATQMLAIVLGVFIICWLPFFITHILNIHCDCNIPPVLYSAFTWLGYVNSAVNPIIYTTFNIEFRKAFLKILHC
Chain of 5-hydroxytryptamine receptor 2A (P28223 whole entry): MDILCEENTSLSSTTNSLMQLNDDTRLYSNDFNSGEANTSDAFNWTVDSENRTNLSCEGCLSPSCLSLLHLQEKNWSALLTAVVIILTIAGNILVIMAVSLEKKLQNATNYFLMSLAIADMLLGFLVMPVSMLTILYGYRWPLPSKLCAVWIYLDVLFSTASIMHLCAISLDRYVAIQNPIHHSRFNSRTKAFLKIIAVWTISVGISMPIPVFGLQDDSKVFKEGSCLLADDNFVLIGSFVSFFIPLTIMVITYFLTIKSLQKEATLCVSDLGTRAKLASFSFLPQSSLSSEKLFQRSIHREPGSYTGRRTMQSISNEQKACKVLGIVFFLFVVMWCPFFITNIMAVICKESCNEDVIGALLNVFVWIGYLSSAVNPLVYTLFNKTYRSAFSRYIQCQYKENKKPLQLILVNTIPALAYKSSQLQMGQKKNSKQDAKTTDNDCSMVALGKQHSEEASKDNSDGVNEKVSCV
Chain of 5-hydroxytryptamine receptor 7 (P34969 whole entry): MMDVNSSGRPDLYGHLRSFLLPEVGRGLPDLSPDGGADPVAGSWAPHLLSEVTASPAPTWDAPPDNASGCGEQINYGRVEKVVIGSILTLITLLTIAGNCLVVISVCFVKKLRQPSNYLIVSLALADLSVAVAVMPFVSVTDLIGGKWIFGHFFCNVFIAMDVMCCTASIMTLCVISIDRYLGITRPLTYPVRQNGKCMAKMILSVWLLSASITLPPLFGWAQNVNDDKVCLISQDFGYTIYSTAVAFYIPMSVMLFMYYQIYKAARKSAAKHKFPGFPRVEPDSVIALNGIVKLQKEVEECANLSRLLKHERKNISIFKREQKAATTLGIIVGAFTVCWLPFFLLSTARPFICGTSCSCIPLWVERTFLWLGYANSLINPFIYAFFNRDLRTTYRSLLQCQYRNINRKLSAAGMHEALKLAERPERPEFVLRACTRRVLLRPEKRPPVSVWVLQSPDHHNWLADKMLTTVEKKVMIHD

Ki [1]: 62 nM | Ki [2]: 86 nM | Ki [3]: 314 nM | Ki [4]: 690 nM | Ki [5]: 958 nM | Ki [6]: 11200 nM | half-life at 1 µM [23]: 3.31 min
SMILES: COc1ccc(-c2c(=O)n(CCCCN3CCCC(c4c[nH]c5ccc(OC)cc45)C3)c(=O)n3ccccc23)cc1 (stereo not drawn)
deltaT [7]: -0.2 °C | deltaT [8]: -2.4 °C | deltaT [9]: -0.5 °C | deltaT [10]: -0.6 °C | deltaT [11]: 0.2 °C | deltaT [12]: -1 °C | deltaT [13]: 0.2 °C | deltaT [14]: -0.2 °C | deltaT [15]: 0.2 °C | deltaT [16]: 0.1 °C | deltaT [17]: 0.3 °C | deltaT [18]: -0.1 °C | deltaT [19]: -0.2 °C | deltaT [20]: 0 °C | deltaT [21]: 0.2 °C | deltaT [22]: 0.1 °C
